# From publication PMC2854023 (Journal of biomolecular screening, 2010)
# Read-outs that look alike come from different tables or passages of the source.
# How the values were obtained:
# PDE7A = PDE7A (Homo sapiens, UniProt Q13946); assay: In vitro PDE enzyme assay; assay type: biochemical
# Summary of the method: (§1)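 Radiometric PDE assay with 25nM initial 3H-cAMP for 15 min, over which the hydrolysis rate was constant. 3H-AMP was separated by Ba(OH)2 precipitation and remaining cAMP counted by scintillation. PDE7A was commercial; PDE7B was a gift. IC50 is the concentration halving the hydrolysis rate relative to vehicle controls. PDE7B Km came from Michaelis-Menten kinetics, analysed by Lineweaver-Burke and Eadie-Hofstee plots.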
# PDE7B = PDE7B (Homo sapiens, UniProt Q9NP56); assay: In vitro PDE enzyme assay; assay type: biochemical; conditions: for IC50 on PDE7B relative to PDE7A: in vitro enzyme assays, PDE7B vs PDE7A
# PDE7B, sequence (Q9NP56 whole entry, species assumed): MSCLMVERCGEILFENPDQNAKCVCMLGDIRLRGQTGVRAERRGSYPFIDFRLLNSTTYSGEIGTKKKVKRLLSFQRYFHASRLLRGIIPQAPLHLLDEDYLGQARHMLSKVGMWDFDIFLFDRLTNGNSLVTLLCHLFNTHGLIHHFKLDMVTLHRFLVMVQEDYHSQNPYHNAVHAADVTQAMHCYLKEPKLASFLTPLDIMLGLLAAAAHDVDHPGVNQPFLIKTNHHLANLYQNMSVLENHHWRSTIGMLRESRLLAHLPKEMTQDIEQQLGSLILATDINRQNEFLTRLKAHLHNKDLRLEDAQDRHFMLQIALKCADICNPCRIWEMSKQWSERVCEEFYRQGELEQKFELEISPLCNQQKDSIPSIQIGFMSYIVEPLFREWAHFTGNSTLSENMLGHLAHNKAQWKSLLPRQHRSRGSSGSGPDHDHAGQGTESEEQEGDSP
# Summary of the method: as §1
# human PDE7A1 = human PDE7A1 (Homo sapiens, UniProt Q13946); assay: Fission yeast 5FOA growth assay / HTS, PDE7A-expressing strain CHP1189; assay type: cell-based; conditions: for stimulation of 5FOA-resistant growth, PDE7A-expressing strain: range of concentrations, 48 hours, OD600; for average OD600 in PDE7A HTS: 20μM compound, 48 hours growth in 5FOA medium, duplicate
# human PDE7A1, sequence (Q13946 whole entry): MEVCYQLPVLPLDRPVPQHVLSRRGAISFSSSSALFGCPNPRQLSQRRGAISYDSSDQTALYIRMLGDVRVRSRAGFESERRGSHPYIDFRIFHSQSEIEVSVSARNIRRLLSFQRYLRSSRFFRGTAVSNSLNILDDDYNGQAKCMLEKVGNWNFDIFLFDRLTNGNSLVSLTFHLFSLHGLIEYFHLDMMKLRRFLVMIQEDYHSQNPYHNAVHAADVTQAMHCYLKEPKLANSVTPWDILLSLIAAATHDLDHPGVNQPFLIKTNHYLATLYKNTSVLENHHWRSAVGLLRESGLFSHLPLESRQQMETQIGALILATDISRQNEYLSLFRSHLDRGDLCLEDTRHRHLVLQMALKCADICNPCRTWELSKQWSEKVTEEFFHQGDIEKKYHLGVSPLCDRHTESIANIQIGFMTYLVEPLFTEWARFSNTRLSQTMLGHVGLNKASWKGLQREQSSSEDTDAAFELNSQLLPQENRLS
# Summary of the method: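 Fission yeast strain CHP1189 carries human PDE7A in place of cgs2, plus gpa2Δ, pap1Δ and fbp1-ura4/fbp1-lacZ reporters. It was grown to exponential phase in EMM with 2.5 mM cAMP, then resuspended in 5FOA medium at 1 × 10^5 cells/ml. Compounds were mostly at 20μM, in duplicate, with DMSO negative and 5mM cAMP positive controls. Growth was 48 h at 30°C, read as OD600. Per-plate Z scores were combined into a composite Z score.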
# human PDE7B1 = human PDE7B1 (Homo sapiens, UniProt Q9NP56); assay: Fission yeast 5FOA growth assay, PDE7B-expressing strain; assay type: cell-based; conditions: range of concentrations, 48 hours, OD600
# human PDE7B1, sequence (Q9NP56 whole entry): as the sequence (Q9NP56 whole entry, species assumed) above
# Summary of the method: (§2)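 5FOA growth assays, run as in the PDE7A screen, used fission yeast strains expressing human PDE4A1, PDE4B2, PDE4D3 or PDE7B1 from the cgs2 locus. Compound was added over a concentration range, with DMSO kept below 0.2%. Cultures grew 48 h at 30°C. OD600 is the mean of four wells.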
# human PDE4A1 = human PDE4A1 (Homo sapiens, UniProt P27815); assay: Fission yeast 5FOA growth assay, PDE4A1-expressing strain; assay type: cell-based; conditions: dose response, 48 hours
# human PDE4A1, sequence (P27815 1-647 isoform P27815-4): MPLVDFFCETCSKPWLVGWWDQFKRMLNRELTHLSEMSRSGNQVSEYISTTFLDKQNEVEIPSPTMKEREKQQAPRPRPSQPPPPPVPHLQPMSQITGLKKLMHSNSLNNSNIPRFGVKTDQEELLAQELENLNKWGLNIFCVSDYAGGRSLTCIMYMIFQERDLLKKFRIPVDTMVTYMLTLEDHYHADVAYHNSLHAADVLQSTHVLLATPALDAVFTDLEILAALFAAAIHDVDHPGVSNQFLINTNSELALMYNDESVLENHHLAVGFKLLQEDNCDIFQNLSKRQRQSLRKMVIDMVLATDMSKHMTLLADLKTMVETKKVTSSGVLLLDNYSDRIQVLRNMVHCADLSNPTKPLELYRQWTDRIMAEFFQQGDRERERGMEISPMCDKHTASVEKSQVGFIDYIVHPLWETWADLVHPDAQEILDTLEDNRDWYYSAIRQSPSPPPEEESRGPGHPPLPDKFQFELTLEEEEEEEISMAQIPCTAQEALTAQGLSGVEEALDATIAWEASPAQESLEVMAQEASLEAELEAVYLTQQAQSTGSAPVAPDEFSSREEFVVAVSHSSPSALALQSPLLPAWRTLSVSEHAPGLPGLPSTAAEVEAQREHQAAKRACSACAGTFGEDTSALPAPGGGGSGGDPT
# Summary of the method: as §2
# human PDE4B2 = human PDE4B2 (Homo sapiens, UniProt Q07343); assay: Fission yeast 5FOA growth assay, PDE4B2-expressing strain; assay type: cell-based; conditions: dose response, 48 hours
# Summary of the method: as §2
# human PDE4D3 = human PDE4D3 (Homo sapiens, UniProt Q08499); assay: Fission yeast 5FOA growth assay, PDE4D3-expressing strain; assay type: cell-based; conditions: dose response, 48 hours
# Summary of the method: as §2
# mouse PDE4A1 = molecular target: T1, mouse PDE4A1 (Mus musculus, UniProt O89084); assay: Fission yeast HTS, mouse PDE4A1-expressing strain; assay type: cell-based; conditions: 20μM
# T1 sequence (O89084 1-610 isoform O89084-2): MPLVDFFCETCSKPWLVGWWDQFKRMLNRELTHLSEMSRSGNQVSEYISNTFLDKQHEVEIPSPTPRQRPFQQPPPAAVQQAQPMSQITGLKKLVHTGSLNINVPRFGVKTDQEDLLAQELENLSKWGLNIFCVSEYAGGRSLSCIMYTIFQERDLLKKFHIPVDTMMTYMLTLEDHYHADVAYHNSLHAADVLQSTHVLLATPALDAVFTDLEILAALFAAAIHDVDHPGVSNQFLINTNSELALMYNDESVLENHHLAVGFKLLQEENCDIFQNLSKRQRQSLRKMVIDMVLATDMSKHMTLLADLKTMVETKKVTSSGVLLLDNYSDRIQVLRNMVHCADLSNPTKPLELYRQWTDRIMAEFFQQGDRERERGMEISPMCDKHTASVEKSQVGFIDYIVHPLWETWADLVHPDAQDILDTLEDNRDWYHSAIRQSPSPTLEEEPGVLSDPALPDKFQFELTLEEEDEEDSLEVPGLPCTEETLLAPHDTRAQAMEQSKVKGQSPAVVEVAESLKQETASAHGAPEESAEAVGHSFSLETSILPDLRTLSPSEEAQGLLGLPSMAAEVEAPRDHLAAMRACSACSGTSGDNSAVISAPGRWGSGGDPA
# PDE1B = PDE1B (Homo sapiens, UniProt Q01064); assay: Fission yeast 5FOA growth assay, PDE1B-expressing strain; assay type: cell-based; conditions: data not shown
# PDE1B, sequence (Q01064 whole entry, species assumed): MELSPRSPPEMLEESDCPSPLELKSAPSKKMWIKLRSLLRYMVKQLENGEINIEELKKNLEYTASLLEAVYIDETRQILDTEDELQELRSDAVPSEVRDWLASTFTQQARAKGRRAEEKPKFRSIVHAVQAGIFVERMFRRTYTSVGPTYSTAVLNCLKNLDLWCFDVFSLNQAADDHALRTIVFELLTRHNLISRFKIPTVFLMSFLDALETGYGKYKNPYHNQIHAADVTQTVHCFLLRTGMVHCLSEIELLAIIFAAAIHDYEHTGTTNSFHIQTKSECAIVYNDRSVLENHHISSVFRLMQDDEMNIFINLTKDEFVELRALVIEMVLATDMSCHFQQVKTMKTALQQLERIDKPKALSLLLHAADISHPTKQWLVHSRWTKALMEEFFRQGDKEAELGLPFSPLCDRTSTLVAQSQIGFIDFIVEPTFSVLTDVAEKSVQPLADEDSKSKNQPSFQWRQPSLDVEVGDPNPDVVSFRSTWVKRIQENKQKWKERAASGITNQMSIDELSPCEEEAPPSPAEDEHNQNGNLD
# Summary of the method: (§3)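 Fission yeast 5FOA growth assays used strains each expressing one mammalian PDE, read as OD600. For cGMP-specific PDEs, strains lacked adenylate cyclase and the 5FOA medium contained 30μM to 1mM cGMP.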
# PDE1C = PDE1C (Homo sapiens, UniProt Q14123); assay: Fission yeast 5FOA growth assay, PDE1C-expressing strain; assay type: cell-based; conditions: data not shown
# Summary of the method: as §3
# PDE2A = PDE2A (Homo sapiens, UniProt O00408); assay: Fission yeast 5FOA growth assay, PDE2A-expressing strain; assay type: cell-based; conditions: data not shown
# PDE2A, sequence (O00408 whole entry, species assumed): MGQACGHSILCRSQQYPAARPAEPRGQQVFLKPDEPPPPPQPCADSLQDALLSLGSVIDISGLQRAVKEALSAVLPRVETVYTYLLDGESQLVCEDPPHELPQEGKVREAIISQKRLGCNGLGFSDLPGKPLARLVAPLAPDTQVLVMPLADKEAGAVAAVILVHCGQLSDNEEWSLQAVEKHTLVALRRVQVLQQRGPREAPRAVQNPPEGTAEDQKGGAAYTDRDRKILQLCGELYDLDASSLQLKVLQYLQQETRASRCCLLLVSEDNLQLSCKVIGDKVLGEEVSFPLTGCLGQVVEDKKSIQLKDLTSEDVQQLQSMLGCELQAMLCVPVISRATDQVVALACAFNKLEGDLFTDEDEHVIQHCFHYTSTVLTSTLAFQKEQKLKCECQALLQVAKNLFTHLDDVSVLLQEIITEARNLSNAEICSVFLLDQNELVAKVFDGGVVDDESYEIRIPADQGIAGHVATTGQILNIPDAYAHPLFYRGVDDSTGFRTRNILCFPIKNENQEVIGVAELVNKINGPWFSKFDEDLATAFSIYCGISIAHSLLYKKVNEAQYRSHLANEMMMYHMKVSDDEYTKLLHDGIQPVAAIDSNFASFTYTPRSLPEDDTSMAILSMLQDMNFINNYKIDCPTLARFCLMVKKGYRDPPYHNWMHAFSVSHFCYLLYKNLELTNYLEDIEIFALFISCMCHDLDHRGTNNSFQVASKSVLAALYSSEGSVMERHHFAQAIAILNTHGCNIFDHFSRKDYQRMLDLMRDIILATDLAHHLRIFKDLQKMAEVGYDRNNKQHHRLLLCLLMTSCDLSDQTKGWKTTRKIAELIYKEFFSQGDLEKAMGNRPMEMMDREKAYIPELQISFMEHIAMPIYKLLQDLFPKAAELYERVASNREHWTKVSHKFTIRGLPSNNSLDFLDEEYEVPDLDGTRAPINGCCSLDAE
# Summary of the method: as §3
# PDE3B = PDE3B (Homo sapiens, UniProt Q13370); assay: Fission yeast 5FOA growth assay, PDE3B-expressing strain; assay type: cell-based; conditions: data not shown
# Summary of the method: as §3
# PDE5A = PDE5A (Homo sapiens, UniProt O76074); assay: Fission yeast 5FOA growth assay, PDE5A-expressing strain; assay type: cell-based; conditions: data not shown
# Summary of the method: as §3
# PDE8A = PDE8A (Homo sapiens, UniProt O60658); assay: Fission yeast 5FOA growth assay, PDE8A-expressing strain; assay type: cell-based; conditions: data not shown
# Summary of the method: as §3
# PDE9A = PDE9A (Homo sapiens, UniProt O76083); assay: Fission yeast 5FOA growth assay, PDE9A-expressing strain; assay type: cell-based; conditions: data not shown
# PDE9A, sequence (O76083 whole entry, species assumed): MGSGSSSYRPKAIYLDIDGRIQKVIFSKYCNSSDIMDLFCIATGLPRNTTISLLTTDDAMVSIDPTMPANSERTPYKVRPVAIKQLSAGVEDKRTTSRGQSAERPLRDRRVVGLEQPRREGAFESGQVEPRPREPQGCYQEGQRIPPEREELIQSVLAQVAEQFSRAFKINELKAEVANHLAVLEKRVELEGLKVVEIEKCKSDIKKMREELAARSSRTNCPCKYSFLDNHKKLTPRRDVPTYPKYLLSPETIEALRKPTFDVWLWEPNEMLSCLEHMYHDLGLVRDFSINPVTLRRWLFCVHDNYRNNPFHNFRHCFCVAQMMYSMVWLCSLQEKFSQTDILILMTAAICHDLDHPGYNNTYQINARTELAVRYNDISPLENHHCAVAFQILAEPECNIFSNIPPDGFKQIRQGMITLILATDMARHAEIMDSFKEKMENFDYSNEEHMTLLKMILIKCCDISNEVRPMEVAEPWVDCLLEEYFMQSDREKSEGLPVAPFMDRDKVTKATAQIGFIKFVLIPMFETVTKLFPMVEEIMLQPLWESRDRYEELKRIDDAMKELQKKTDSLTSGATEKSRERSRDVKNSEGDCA
# Summary of the method: as §3
# PDE11A = PDE11A (Homo sapiens, UniProt Q9HCR9); assay: Fission yeast 5FOA growth assay, PDE11A-expressing strain; assay type: cell-based; conditions: data not shown
# PDE11A, sequence (Q9HCR9 whole entry, species assumed): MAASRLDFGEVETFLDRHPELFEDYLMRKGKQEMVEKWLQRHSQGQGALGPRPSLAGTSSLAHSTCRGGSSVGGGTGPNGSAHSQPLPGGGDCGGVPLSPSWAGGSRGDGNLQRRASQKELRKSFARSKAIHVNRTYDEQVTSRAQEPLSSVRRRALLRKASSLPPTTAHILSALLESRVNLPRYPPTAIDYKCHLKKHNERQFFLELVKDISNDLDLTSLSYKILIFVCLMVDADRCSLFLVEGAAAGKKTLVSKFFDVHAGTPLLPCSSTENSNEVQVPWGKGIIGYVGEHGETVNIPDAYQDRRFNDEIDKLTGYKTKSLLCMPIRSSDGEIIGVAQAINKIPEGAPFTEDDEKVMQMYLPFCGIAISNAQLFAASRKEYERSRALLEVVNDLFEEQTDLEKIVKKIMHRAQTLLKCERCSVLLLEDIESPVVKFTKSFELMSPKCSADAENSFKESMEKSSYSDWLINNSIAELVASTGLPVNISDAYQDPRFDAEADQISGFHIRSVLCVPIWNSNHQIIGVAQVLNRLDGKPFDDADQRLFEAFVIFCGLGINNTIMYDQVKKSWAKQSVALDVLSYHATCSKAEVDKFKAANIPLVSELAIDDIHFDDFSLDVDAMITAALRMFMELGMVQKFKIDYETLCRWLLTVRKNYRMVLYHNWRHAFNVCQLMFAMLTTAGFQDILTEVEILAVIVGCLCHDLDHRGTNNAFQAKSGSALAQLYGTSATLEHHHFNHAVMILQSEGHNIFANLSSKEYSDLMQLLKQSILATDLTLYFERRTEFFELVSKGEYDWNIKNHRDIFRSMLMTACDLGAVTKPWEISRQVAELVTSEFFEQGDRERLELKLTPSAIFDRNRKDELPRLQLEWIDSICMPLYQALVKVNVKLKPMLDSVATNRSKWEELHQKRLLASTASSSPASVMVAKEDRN
# Summary of the method: as §3
# PDE10A = assay: Fission yeast 5FOA growth assay, PDE10A-expressing strain; assay type: cell-based; conditions: 40μM compound, data not shown
# Summary of the method: as §3
# [1] = molecular target: PDE4D catalytic domain (residues 86-413 of PDE4D2) (Homo sapiens, UniProt Q08499); assay: In vitro enzyme assay, PDE4D catalytic domain; assay type: biochemical
# PDE4D catalytic domain (residues 86-413 of PDE4D2), sequence (Q08499 388-715): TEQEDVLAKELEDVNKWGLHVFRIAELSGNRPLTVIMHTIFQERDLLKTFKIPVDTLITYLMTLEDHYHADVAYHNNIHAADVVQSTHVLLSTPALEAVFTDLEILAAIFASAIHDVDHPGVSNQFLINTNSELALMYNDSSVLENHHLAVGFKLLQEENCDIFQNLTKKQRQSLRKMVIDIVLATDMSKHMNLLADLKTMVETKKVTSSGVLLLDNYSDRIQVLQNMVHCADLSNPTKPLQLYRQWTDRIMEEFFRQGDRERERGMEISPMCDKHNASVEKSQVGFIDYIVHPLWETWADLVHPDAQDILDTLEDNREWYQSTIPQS
# Summary of the method: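 PDE4D catalytic domain (PDE4D2 residues 86-413) was expressed in and purified from E. coli and tested in the 3H-cAMP hydrolysis assay with Ba(OH)2 precipitation. Enzyme was at 16 nM with 25 nM test compound across varying cAMP concentrations. A separate panel used 2μM compound against PDE4A, PDE4B and PDE4D catalytic domains.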
# [2] = molecular target: full-length PDE4D2 (residues 1-507) (Homo sapiens, UniProt Q08499); assay: In vitro enzyme assay, full-length PDE4D2; assay type: biochemical; conditions: data not shown
# [3] = system: TNFα release by LPS-treated U937 cells; assay: TNFα release assay in PMA-activated, LPS-treated U937 cells; assay type: cell-based, human; conditions: for TNFα release, combined with rolipram, 3 hours LPS / TNFα release, combined with rolipram, 20 hours LPS: 10μM each, compared to rolipram alone
# Summary of the method: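 U937 cells at 10^6 cells/ml in RPMI 1640 with 10% FBS were primed 17 hr with 300 ng/ml PMA. Aliquots of […] were diluted with equal medium and given 10 μM compound, alone or with rolipram, for 1 hr; vehicle was ethanol with <0.1% DMSO. LPS (25 μg/ml) followed, and supernatant TNFα was measured by ELISA at 3 or 20 h. Values are % of vehicle, 2–6 independent experiments, paired one-tailed t-test.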
# [4] = 10μM, 1 hr pretreatment, vs vehicle-treated control
# PDE7A, sequence (Q13946 whole entry, species assumed): as the sequence (Q13946 whole entry) above
smiles,measurement,setting,value
"N#Cc1sc2sc(C#N)c(-c3ccco3)c2c1N [BC30, 3-amino-4-(2-furyl) thieno[2,3-b]thiophene-2,5-dicarbonitrile]",IC50,PDE7A,1.1 µM
same,IC50,PDE7B,3.7 µM
same,effect on Km of PDE7B,PDE7B; data not shown,appears to increase the Km of PDE7B
same,IC50 on PDE7B relative to PDE7A,PDE7B,four-fold lower IC50 on PDE7A than PDE7B
same,PDE7A inhibition upon rescreening,"human PDE7A1; 2μM, data not shown",one of the most effective PDE7A inhibitors
same,rank of Composite Z score in PDE7A HTS,"human PDE7A1; 20μM screen, 48,176 compounds",40
same,"stimulation of 5FOA-resistant growth, PDE7A-expressing strain",human PDE7A1,very potent at low micromolar concentrations
same,"stimulation of 5FOA-resistant growth, PDE7B-expressing strain",human PDE7B1,the best inhibitor of PDE7B
same,"effect on 5FOA growth, human PDE4A1 strain",human PDE4A1,no effect on the growth
same,"effect on 5FOA growth, human PDE4B2 strain",human PDE4B2,no effect on the growth
same,"effect on 5FOA growth, human PDE4D3 strain",human PDE4D3,no effect on the growth
same,"activity in HTS, mouse PDE4A1 strain",mouse PDE4A1,very weak activity
same,"effect on 5FOA growth, PDE1B strain",PDE1B,no effect on growth
same,"effect on 5FOA growth, PDE1C strain",PDE1C,no effect on growth
same,"effect on 5FOA growth, PDE2A strain",PDE2A,no effect on growth
same,"effect on 5FOA growth, PDE3B strain",PDE3B,no effect on growth
same,"effect on 5FOA growth, PDE5A strain",PDE5A,no effect on growth
same,"effect on 5FOA growth, PDE8A strain",PDE8A,no effect on growth
same,"effect on 5FOA growth, PDE9A strain",PDE9A,no effect on growth
same,"effect on 5FOA growth, PDE11A strain",PDE11A,no effect on growth
same,OD600 of PDE10A-expressing strain,PDE10A,0.53
same,effect on Vmax of PDE4D catalytic domain,"[1]; 25 nM compound, varying cAMP",doubling the Vmax
same,effect on cAMP hydrolysis by PDE4D catalytic domain,"[1]; 2μM compound, data not shown",significantly stimulate cAMP hydrolysis
same,concentration producing the maximum increase in PDE4D catalytic domain activity,[1]; enzyme concentration 16 nM,25 nM
same,effect on activity of full-length PDE4D2,[2],neither BC30 nor the other compounds that stimulate the catalytic domain of PDE4D affect the activity of the full-length PDE4D2
same,"TNFα release, combined with rolipram, 3 hours LPS",[3],dramatic reduction of TNFα release
same,"TNFα release, combined with rolipram, 20 hours LPS",[3],dramatic reduction of TNFα release
same,"TNFα release, compound alone, 3 hours LPS",[3]; [4],significant reduction in TNFα release
same,"TNFα release, compound alone, 20 hours LPS",[3]; [4],significant reduction in TNFα release
CC(=O)O[C@@H]1CC[C@@]2(C)[C@@H](CC[C@@H]3[C@@H]2CC[C@]2(C)C(=O)CC[C@@H]32)C1 [androsterone acetate],average OD600 in PDE7A HTS,human PDE7A1,> 0.821
"COc1ccc(C2CNC(=O)C2)cc1OC1CCCC1 (centres unmarked) [rolipram, reference compound]","TNFα release, compound alone, 20 hours LPS",[3]; [4],significant reduction in TNFα release
"C[C@]12CCC(=O)C=C1C=C[C@@H]1[C@@H]2CC[C@@]2(C)[C@H]1CC[C@@]21CCC(=O)O1 [canrenone, reference compound]",average OD600 in PDE7A HTS,human PDE7A1,> 0.821
"Cc1ccc([N+](=O)[O-])cc1S(=O)(=O)N(C)C [BRL50481, 3-(N,N-dimethylsulfonamido)-4-methyl-nitrobenzene, reference compound]",IC50,"PDE7A; read-out: IC50 against PDE7A, in vitro enzyme assay",~0.15 µM
same,IC50 on PDE7B relative to PDE7A,PDE7B,80 fold
same,"stimulation of 5FOA-resistant growth, PDE7A-expressing strain",human PDE7A1,most effective compound for stimulation of 5FOA-resistant growth
same,"stimulation of 5FOA-resistant growth, PDE7B-expressing strain",human PDE7B1,"rather poor inhibitor of PDE7B, equal to BC11 and BC39, and far less effective than BC30"
same,"TNFα release, combined with rolipram, 3 hours LPS",[3],modestly enhances the rolipram-mediated reduction of TNFα release
same,"TNFα release, combined with rolipram, 20 hours LPS",[3],modestly enhances the rolipram-mediated reduction of TNFα release
